Data as given in ChEMBL document CHEMBL1152451 (J Med Chem, 2009).

How the values were obtained:
Format in all cases: ADME, organism-based
[1] = Drug level in spontaneously hypersensitive rat at 300 mg/kg, po qd for 8 days measured after 24 hrs post dose; design: dose 300 mg/kg, route oral; settings: spontaneously hypersensitive rat (SHR), in vivo, read-out: Drug uptake
[2] = Drug level in spontaneously hypersensitive rat at 300 mg/kg, po qd for 8 days measured after 4 hrs post dose; design: dose 300 mg/kg, route oral; settings: spontaneously hypersensitive rat (SHR), in vivo, read-out: Drug uptake
[3] = test system: Rattus norvegicus; experiment: Increase in endogenous 20-HETE level in spontaneously hypersensitive rat kidney at 300 mg/kg, po for 8 days by LC/MS/MS analysis; design: dose 300 mg/kg, route oral; settings: in vivo, 192 h
Procedure, shortened: (§1)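 SHRs given daily oral doses, with kidneys analysed for endogenous epoxide/diol ratios and for 20-HETE. A parallel PK group of SHRs was sampled on the eighth day of dosing at 4 and 24 h postdose.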

[4] = test system: Rattus norvegicus; experiment: Increase in endogenous 14,15-EET/DHET ratio in spontaneously hypersensitive rat kidney at 300 mg/kg, po for 8 days by LC/MS/MS analysis; design: dose 300 mg/kg, route oral; settings: in vivo, 192 h; procedure, shortened: as §1
[5] = Half life in spontaneously hypersensitive rat at 1 mg/kg, iv and 2 mg/kg, po; settings: spontaneously hypersensitive rat (SHR), in vivo
[6] = Clearance in spontaneously hypersensitive rat at 1 mg/kg, iv and 2 mg/kg, po; settings: spontaneously hypersensitive rat (SHR), in vivo
[7] = Bioavailability in spontaneously hypersensitive rat at 1 mg/kg, iv and 2 mg/kg, po; settings: spontaneously hypersensitive rat (SHR), in vivo
[8] = Volume of distribution at steady state in spontaneously hypersensitive rat at 1 mg/kg, iv and 2 mg/kg, po; settings: spontaneously hypersensitive rat (SHR), in vivo, read-out: Vdss

| Structure (SMILES) | concentration at 24 h [1] [µM] | concentration at 4 h [2] [µM] | fold change (FC) [3] | fold change (FC) [4] | half-life [5] [h] | clearance [6] [mL/min/kg] | bioavailability [7] [%] | Vd [8] [L/kg] |
| --- | --- | --- | --- | --- | --- | --- | --- | --- |
| O=C(N[C@@H]1C[C@H]1c1ccccc1)N1CCC(c2nc(-c3ccccn3)no2)CC1 | 20 | 35 | 2.5 | 2 | – | – | – | – |
| O=C(NC1CC1c1ccccc1)N1CCC(c2nc(-c3ccccn3)no2)CC1 (stereo in doubt; 2d) | – | – | – | – | 1.4 | 29 | 77 | 2.7 |
